Measurements reported in ChEMBL document CHEMBL4390672, “Development of Covalent Ligands for G Protein-Coupled Receptors: A Case for the Human Adenosine A3 Receptor” (J Med Chem, 2019).
Where a chain is given by its changes, count along the chain named.

Legend:
[1] = target: T1, Adenosine receptor A3 (Homo sapiens) (UniProt P0DMS8); assay: Displacement of [3H]PSB11 from human A3 adenosine receptor expressed in CHO cell membranes measured after 2 hrs by scintillation spectrometric method
T1 sequence (whole entry): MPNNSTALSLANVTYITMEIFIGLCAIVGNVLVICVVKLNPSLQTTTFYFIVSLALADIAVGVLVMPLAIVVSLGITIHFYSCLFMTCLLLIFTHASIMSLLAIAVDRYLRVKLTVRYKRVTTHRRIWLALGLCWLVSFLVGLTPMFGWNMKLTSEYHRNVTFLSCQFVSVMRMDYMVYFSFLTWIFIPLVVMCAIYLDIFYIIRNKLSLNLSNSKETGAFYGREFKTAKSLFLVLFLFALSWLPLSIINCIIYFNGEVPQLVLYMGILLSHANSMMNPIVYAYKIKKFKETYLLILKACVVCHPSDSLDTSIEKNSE

[2] = target: T1, Adenosine receptor A3 (Homo sapiens); assay: Displacement of [3H]PSB11 from human A3 adenosine receptor expressed in CHO cell membranes at 10 uM measured after 2 hrs by scintillation spectrometric method relative to control
[3] = target: T2, Adenosine receptor A2b (Homo sapiens) (UniProt P29275); assay: Displacement of [3H]PSB-603 from human A2B adenosine receptor expressed in CHO cell membranes at 1 uM measured after 2 hrs by scintillation spectrometric method relative to control
T2 sequence (whole entry): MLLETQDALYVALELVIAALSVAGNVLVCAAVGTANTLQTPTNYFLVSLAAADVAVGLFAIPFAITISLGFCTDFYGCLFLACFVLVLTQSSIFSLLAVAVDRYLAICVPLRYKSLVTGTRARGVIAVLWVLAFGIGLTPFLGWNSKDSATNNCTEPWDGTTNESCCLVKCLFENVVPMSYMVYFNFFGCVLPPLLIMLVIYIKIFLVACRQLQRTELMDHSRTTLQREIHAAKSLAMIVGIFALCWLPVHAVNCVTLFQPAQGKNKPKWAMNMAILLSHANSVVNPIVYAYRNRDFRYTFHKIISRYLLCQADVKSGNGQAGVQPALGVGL

[4] = target: T1, Adenosine receptor A3 (Homo sapiens); assay: Displacement of [3H]PSB11 from human A3 adenosine receptor transiently expressed in CHOK1 cell membranes measured after 2 hrs by scintillation spectrometric method
Outline: (§1)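 CHO-K1 cells transfected by PEI (3:1, 20 µg DNA/dish) with WT or Y265F7.36 hA3AR, then given 5 mM sodium butyrate for 24 h before membrane preparation.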

[5] = system: T3, Adenosine receptor A3 (Homo sapiens), P0DMS8 [Y265F]; assay: Displacement of [3H]PSB11 from human A3 adenosine receptor Y265F (7.36) mutant transiently expressed in CHOK1 cell membranes measured after 2 hrs by scintillation spectrometric method; outline: as §1
T3 sequence (whole entry): T1 sequence (whole entry) with Y265F

Adenosine receptor A3 [6] = target: T4, Adenosine receptor A3 (Homo sapiens, UniProt P0DMS8); assay: Irreversible displacement of [3H]PSB11 from human A3 adenosine receptor expressed in CHO cell membranes measured up to 240 mins by scintillation spectrometric method; details: in the assay text read “Displacement” for “Irreversible displacement”
T4 sequence (P0DMS8 whole entry): T1 sequence (whole entry)
Outline: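 Bound radioligand sampled at time points up to 240 min, then filtered and counted. Competitor kon (k3) and koff (k4) obtained by Motulsky–Mahan fitting, using [3H]PSB-11 k1 and k2 from earlier work.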

[7] = target: T1, Adenosine receptor A3 (Homo sapiens); assay: Reversible displacement of [3H]PSB11 from human A3 adenosine receptor expressed in CHO cell membranes assessed as residual binding level at 10 times Ki measured after 2 hrs by scintillation spectrometric method relative to control
Outline: (§2)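 Samples then either taken unwashed or put through four centrifugation wash cycles before exposure to [3H]PSB-11. Remaining specific binding was normalized to vehicle (100%). Three experiments in duplicate; unpaired t test.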

[8] = target: T1, Adenosine receptor A3 (Homo sapiens); assay: (§3) Reversible displacement of [3H]PSB11 from human A3 adenosine receptor expressed in CHO cell membranes assessed as residual binding level at 10 times Ki incubated for 2 hrs followed by 4 times membrane washout and subsequent [3H]PSB11 addition by scintillation spectrometric method relative to control; outline: as §2
Adenosine receptor A3 [9] = target: T4, Adenosine receptor A3; assay: Competitive surmountable antagonist activity at human A3 adenosine receptor expressed in CHO cell membranes assessed as inhibition of 2-Cl-IB-MECA-induced [35S]-GTPgammaS binding preincubated for 60 mins followed by 2-Cl-IB-MECA and [35S]-GTPgammaS addition and measured after 30 mins; assay type: functional; details: read-out: pA2 (converted)
Adenosine receptor A3 [10] = target: T4, Adenosine receptor A3; assay: Competitive surmountable antagonist activity at human A3 adenosine receptor expressed in CHO cell membranes assessed as inhibition of 2-Cl-IB-MECA-induced [35S]-GTPgammaS binding measured after 30 mins; assay type: functional; details: read-out: pA2 (converted)
[11] = target: T1, Adenosine receptor A3 (Homo sapiens); assay: as §3, with “Irreversible” for “Reversible”, “ans” for “and”
Outline: (§4)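 Membranes then either unwashed or washed four times by centrifugation before [3H]PSB-11 addition. Specific binding normalized to vehicle (100%); three experiments in duplicate; unpaired t test.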

[12] = system: T3, Adenosine receptor A3 (Homo sapiens), P0DMS8 [Y265F]; assay: (§5) Displacement of [3H]PSB11 from human A3 adenosine receptor Y265F (7.36) mutant transiently expressed in CHOK1 cell membranes assessed as residual binding level at 10 times IC50 measured after 2 hrs by scintillation spectrometric method
Outline: (§6)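 Membranes then either unwashed or washed four times before [3H]PSB-11 exposure. Binding normalized to vehicle (100%); three experiments in duplicate.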

[13] = system: T3, Adenosine receptor A3 (Homo sapiens), P0DMS8 [Y265F]; assay: as §5, with “incubated for” for “measured after”, “hrs followed by 4 times membrane washout and subsequent [3H]PSB11 addition” for “hrs”; outline: as §6
[14] = target: T1, Adenosine receptor A3 (Homo sapiens); assay: Displacement of [3H]PSB11 from human A3 adenosine receptor expressed in CHO cell membranes by scintillation spectrometric method; details: TDE = time-dependent effect
Outline: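 CHO membranes stably expressing hA3AR (15 µg) in 50 mM Tris-HCl, 5 mM MgCl2, 0.01% CHAPS, 1 mM EDTA, pH 7.4, with ~10 nM [3H]PSB-11 and six competitor concentrations, 120 min at 25 °C. Nonspecific binding defined with 100 µM NECA. Filtration, then scintillation counting; one-site fit, Cheng-Prusoff Ki; three experiments in duplicate.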

[15] = target: T1, Adenosine receptor A3 (Homo sapiens); assay: Irreversible displacement of [3H]PSB11 from human A3 adenosine receptor expressed in CHO cell membranes assessed as residual binding level at 10 times Ki measured after 2 hrs by scintillation spectrometric method relative to control; outline: as §4

`CCCn1c(=O)c2c(nc3cc(OC)ccn32)n(CCOC(=O)c2cccc(S(=O)(=O)F)c2)c1=O` was tested, and the inhibition [1] was “Dose-dependent effect”.
With `CCCn1c(=O)c2c(nc3cc(OC)ccn32)n(CCCOC(=O)c2cccc(S(=O)(=O)F)c2)c1=O` the inhibition [1] was “Dose-dependent effect”.
For `CCCn1c(=O)c2c(nc3cc(OC)ccn32)n(CCCCNC(=O)c2cccc(S(=O)(=O)F)c2)c1=O`, the inhibition [1] was “Dose-dependent effect”.
`CCCn1c(=O)c2c(nc3cc(OC)ccn32)n(CCCCOC(=O)c2ccc(S(=O)(=O)F)cc2)c1=O` was tested, and the inhibition [1] was “Dose-dependent effect”.
With `CCCn1c(=O)c2c(nc3cc(OC)ccn32)n(CCCCOC(=O)c2cccc(S(=O)(=O)F)c2)c1=O` the inhibition [1] was “Dose-dependent effect”.
With `CCCn1c(=O)c2c(nc3cc(OC)ccn32)n(CCOC(=O)c2ccc(S(=O)(=O)F)cc2)c1=O` the inhibition [1] was “Dose-dependent effect”.
For `CCCn1c(=O)c2c(nc3cc(OC)ccn32)n(CCNC(=O)c2ccc(S(=O)(=O)F)cc2)c1=O`, the inhibition [1] was “Dose-dependent effect” and the inhibition [2] was 27%.
For `CCCn1c(=O)c2c(nc3cc(OC)ccn32)n(CCCCNC(=O)c2ccc(S(=O)(=O)F)cc2)c1=O`, the inhibition [1] was “Dose-dependent effect”.
With `CCCn1c(=O)c2c(nc3cc(OC)ccn32)n(CCCNC(=O)c2ccc(S(C)(=O)=O)cc2)c1=O` the inhibition [1] was “Dose-dependent effect”, the inhibition [3] was 0% and the pIC50(app) [4] was 5.9. For the same molecule, the pIC50(app) [5] was 6.1, the Ki (Adenosine receptor A3 [6]) was 525 nM and the Activity [7] was 19.8%. For the same molecule, the Activity [8] was 97.6%, the Kb (Adenosine receptor A3 [9]) was 1260 nM and the Kb (Adenosine receptor A3 [10]) was 631 nM.
In the case of `CCCn1c(=O)c2c(nc3cc(OC)ccn32)n(CCNC(=O)c2cccc(S(=O)(=O)F)c2)c1=O`, the inhibition [1] is reported as “Dose-dependent effect” and the inhibition [2] is reported as 18%.
`CCCn1c(=O)c2c(nc3cc(OC)ccn32)n(CCCOC(=O)c2ccc(S(=O)(=O)F)cc2)c1=O` was tested, and the inhibition [1] was “Dose-dependent effect”.
With `CCCn1c(=O)c2c(nc3cc(OC)ccn32)n(CCCNC(=O)c2cccc(S(=O)(=O)F)c2)c1=O` the inhibition [1] was “Dose-dependent effect”.
With `CCCn1c(=O)c2c(nc3cc(OC)ccn32)n(CCCNC(=O)c2ccc(S(=O)(=O)F)cc2)c1=O` the inhibition [1] was “Dose-dependent effect”, the Activity [11] was 8.7% and the Activity [12] was 7.2%. For the same molecule, the Activity [13] was 91%, the inhibition [14] was “Tde” and the Activity [15] was 11.3%.
